Reference: article PMC7271596 (Haematologica, 2019)

Tests used:
[1] = tested on: SKM1, K562, KG1a, THP-1, and HL60 cell lines; assay: Apoptosis, Annexin V-positive cells at day 3, five cell lines; assay type: cell-based, human; settings: IC10 APR alone, day 3, cell lines tested
Outline: (§1)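 Human myeloid lines in RPMI 1640 with 10% FBS, 1% penicillin/streptomycin and 1% GlutaMAX. Log-phase cells seeded at 2x10^5/mL. Drugs added once at day 0: IC10 APR, IC50 AZA, or both at these concentrations. Annexin V-positive cells scored at day 3. Results given as means ± SD; Mann-Whitney test, two-sided.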

[2] = tested on: SKM1, K562, KG1a, THP-1, and HL60 cell lines; assay: Cell cycle distribution 24 hours after treatment, five cell lines; assay type: cell-based, human; settings: IC10 APR alone, various cell lines tested
SKM1 cell line = assay: Transcriptomic analysis; assay type: cell-based, human; settings: IC10 APR vs untreated SKM1 cells, GSEA
SKM1 cells [3] = assay: Cell cycle distribution 24 hours after treatment; assay type: cell-based, human; settings: SKM1, 24 hours after exposure, IC10 APR with or without IC50 AZA
SKM1 cells [4] = assay: Cytotoxicity; assay type: cell-based, human
[5] = tested on: primary cells from MDS/AML patients; assay: Clonogenic assay in semi-solid medium; assay type: cell-based, human; settings: 14 days, 34 MDS/AML patient samples
[6] = tested on: SKM1, K562, KG1a, THP-1, and HL60 cell lines; assay: Cytotoxicity; assay type: cell-based, human; settings: all of the cell lines tested (SKM1, K562, KG1a, THP-1, HL60)
HL60 cells = assay: Cytotoxicity; assay type: cell-based; settings: Homo sapiens, HL-60, 72 h, read-out: IC50 (proliferation)
SKM1 cells [7] = assay: Apoptosis, Annexin V-positive cells at day 3; assay type: cell-based, human; settings: SKM1, day 3, IC10 APR and/or IC50 AZA
Outline: as §1

Molecule | induction of apoptosis [1] | effect on cell cycle distribution [2] | ROS-induced genes NES (SKM1 cell line; 18 hours) | early apoptotic program NES (SKM1 cell line) | p53 pathway Normalized Enrichment Score (NES) (SKM1 cell line) | cells in G0/G1 phase (SKM1 cells [3]) | IC50 fold lower for the SKM1 cell line compared to the other AML lines (SKM1 cells [4]; SKM1 vs K562, KG1a, THP-1, HL60) | reduction of myeloid and erythroid colony growth [5] | 50% inhibitory concentrations (IC50), cell proliferation [6] | IC50 (HL60 cells) | apoptotic cells (Annexin V-positive) (SKM1 cells [7]) | IC50 (SKM1 cells [4]; Homo sapiens, SKM-1, 72 h, read-out: IC50 (proliferation)) | effect on SKM1 cell proliferation (SKM1 cells [4]; FLT3-L on its own, 0.1 to 100 ng/mL)
COCC1(CO)C(=O)C2CCN1CC2 (centres unmarked) [APR, PRIMA-1^Met] | did not induce apoptosis | did not affect the cell cycle distribution | 1.2 | 1.1 | 1.2 | 62% | at least 2 fold | approximately 60% | in the micromolar range | – | – | – | –
Nc1ncn([C@@H]2O[C@H](CO)[C@@H](O)[C@H]2O)c(=O)n1 [AZA, 5-azacitidine] | – | – | – | – | – | – | – | 30% | – | 4500 nM | 19% | 540 nM | –
FLT3-L: FLT3 ligand from PeproTech (protein, UniProt P49771 27-235, looked up) Fms-related tyrosine kinase 3 …: TQDCSFQHSPISSDFAVKIRELSDYLLQDYPVTVASNLQDEELCGGLWRLVLAQRWMERLKTVAGSKMQGLLERVNTEIHFVTKCAFQPPPSCLRFVQTNISRLLQETSEQLVALKPWITRQNFSRCLELQCQPDSSTLPPPWSPRPLEATAPTAPQPPLLLLLLLPVGLLLLAAAWCLHWQRTRRRTPRPGEQVPPVPSPQDLLLVEH | – | – | – | – | – | – | – | – | – | – | – | – | did not affect SKM1 cell proliferation
